Results taken from ChEMBL document CHEMBL4382268, “Glycyrrhetinic acid derivatives containing aminophosphonate ester species as multidrug resistance reversers that block the NF-κB pathway and cell proliferation” (Bioorg Med Chem Lett, 2018).
pIC50: −log10 of the molar value. The source made the active and inactive calls. The calls are words filed in the database; no cut-off is given here.

Tests used:
[1] = system: L02; assay: Antiproliferative activity against human HL-7702 cells after 48 hrs by MTT assay; format: functional, cell-based; details: L02, 48 h
How it was run: (§1)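 MTT read-out of antiproliferative activity across cancer lines HepG-2, NCI-H460, MGC-803, A549 and MG-63 and normal liver line HL-7702. IC50 given as mean ± S.D. of three separate experiments, each run in triplicate.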

[2] = system: HepG2; assay: Antiproliferative activity against human HepG2 cells after 48 hrs by MTT assay; format: functional, cell-based; details: HepG2, 48 h; how it was run: as §1
[3] = system: NCI-H460; assay: Antiproliferative activity against human NCI-H460 cells after 48 hrs by MTT assay; format: functional, cell-based; details: NCI-H460, 48 h; how it was run: as §1
[4] = system: MG-63; assay: Antiproliferative activity against human MG63 cells after 48 hrs by MTT assay; format: functional, cell-based; details: MG-63, 48 h; how it was run: as §1
[5] = biological target: T1, Inhibitor of NF-kappa-B kinase alpha/beta (Homo sapiens) (UniProt O14920+O15111); assay: Inhibition of IKKalpha/beta-mediated IkappaBalpha phosphorylation in human A549 cells after 24 hrs by Western blot analysis; format: cell-based
How it was run: (§2)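 A549 cells exposed to 5, 10 and 20 µM for 24 h. Western blots probed for NF-κB, p-IκBα, IκBα and p-IKKα/β, with GAPDH as internal control. Three experiments, representative blot shown.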

[6] = species: Homo sapiens; assay: Inhibition of TNF-alpha induced activation of NF-kappaB (unknown origin) assessed as reduction in DNA binding ability at 5 to 20 uM by cell based ELISA relative to TNF-alpha alone
How it was run: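 ELISA-type DNA-binding assay of NF-κB in TNF-α-stimulated A549 cells treated at 5, 10 and 20 µM. Compared against untreated and TNF-α-only controls. Mean ± SD, p < 0.05, three runs.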

[7] = biological target: T1, Inhibitor of NF-kappa-B kinase alpha/beta (Homo sapiens); assay: Inhibition of IKKalpha/beta phosphorylation in human A549 cells up to 20 uM after 24 hrs by Western blot analysis; format: cell-based; how it was run: as §2
[8] = system: A549; assay: Reduction in IkappaBalpha level in human A549 cells up to 20 uM after 24 hrs by Western blot analysis; format: functional, cell-based; how it was run: as §2
[9] = system: SK-OV-3; assay: Growth inhibition of cisplatin sensitive human SKOV3 cells after 48 hrs by MTT assay; format: functional, cell-based; details: SK-OV-3, 48 h
How it was run: (§3)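 MTT growth inhibition in the paired ovarian lines, cisplatin-sensitive SK-OV-3 and cisplatin-resistant SK-OV-3/CDDP. IC50 given as mean ± S.D. of three separate experiments, each in triplicate.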

[10] = Growth inhibition of cisplatin-resistant human SKOV3/DDP cells after 48 hrs by MTT assay; format: functional; details: SK-OV-3, 48 h; how it was run: as §3
[11] = Selectivity ratio of IC50 for cisplatin-resistant human SKOV3/DDP cells to IC50 for cisplatin sensitive human SKOV3 cells; format: functional
How it was run: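 IC50 determined in resistant SK-OV-3/CDDP cells divided by IC50 in parental SK-OV-3 cells. Each IC50 by MTT, three separate experiments each in triplicate.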

[12] = system: A549; assay: Induction of apoptosis in human A549 cells after 24 hrs by annexin V-FITC/propidium iodide staining-based flow cytometry analysis; format: functional, cell-based
How it was run: (§4)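 A549 cells treated at 5, 10 and 20 µM for 24 h, then harvested and stained with Annexin V-FITC and PI. Flow cytometry quadrants: Q1 necrotic, Q2 late apoptotic/necrotic, Q3 early apoptotic, Q4 living. Performed three times.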

[13] = system: A549; assay: Induction of apoptosis in human A549 cells assessed as late apoptotic cells at 5 uM after 24 hrs by annexin V-FITC/propidium iodide staining-based flow cytometry analysis (reference value: 2.20%); format: functional; how it was run: as §4
[14] = system: A549; assay: Induction of apoptosis in human A549 cells assessed as necrotic apoptotic cells at 5 uM after 24 hrs by annexin V-FITC/propidium iodide staining-based flow cytometry analysis (reference value: 0.520%); format: functional; how it was run: as §4
[15] = system: A549; assay: Induction of apoptosis in human A549 cells assessed as viable cells at 5 uM after 24 hrs by annexin V-FITC/propidium iodide staining-based flow cytometry analysis (reference value: 96.0%); format: functional; details: A549, 24 h, read-out: Activity; how it was run: as §4
[16] = system: A549; assay: Induction of apoptosis in human A549 cells assessed as late apoptotic cells at 10 uM after 24 hrs by annexin V-FITC/propidium iodide staining-based flow cytometry analysis (reference value: 2.20%); format: functional; how it was run: as §4
[17] = system: A549; assay: Induction of apoptosis in human A549 cells assessed as necrotic apoptotic cells at 10 uM after 24 hrs by annexin V-FITC/propidium iodide staining-based flow cytometry analysis (reference value: 0.520%); format: functional; how it was run: as §4
[18] = system: A549; assay: Induction of apoptosis in human A549 cells assessed as viable cells at 10 uM after 24 hrs by annexin V-FITC/propidium iodide staining-based flow cytometry analysis (reference value: 96.0%); format: functional; details: A549, 24 h, read-out: Activity; how it was run: as §4
[19] = system: A549; assay: Induction of apoptosis in human A549 cells assessed as necrotic apoptotic cells at 20 uM after 24 hrs by annexin V-FITC/propidium iodide staining-based flow cytometry analysis (reference value: 0.520%); format: functional; how it was run: as §4
[20] = system: A549; assay: Cell cycle arrest in human A549 cells assessed as accumulation at G2 phase at 5 uM after 24 hrs by propidium iodide staining based flow cytometry (reference value: 14.1%); format: functional
[21] = system: A549; assay: Cell cycle arrest in human A549 cells assessed as accumulation at G1 phase at 10 uM after 24 hrs by propidium iodide staining based flow cytometry (reference value: 47.0%); format: functional
[22] = system: A549; assay: Cell cycle arrest in human A549 cells assessed as accumulation at G2 phase at 10 uM after 24 hrs by propidium iodide staining based flow cytometry (reference value: 14.1%); format: functional
[23] = system: A549; assay: Cell cycle arrest in human A549 cells assessed as accumulation at S phase at 10 uM after 24 hrs by propidium iodide staining based flow cytometry (reference value: 38.76%); format: functional
[24] = system: A549; assay: Cell cycle arrest in human A549 cells assessed as accumulation at G1 phase at 20 uM after 24 hrs by propidium iodide staining based flow cytometry (reference value: 47.0%); format: functional
[25] = system: A549; assay: Cell cycle arrest in human A549 cells assessed as accumulation at G2 phase at 20 uM after 24 hrs by propidium iodide staining based flow cytometry (reference value: 14.1%); format: functional
[26] = system: A549; assay: Cell cycle arrest in human A549 cells assessed as accumulation at S phase at 20 uM after 24 hrs by propidium iodide staining based flow cytometry (reference value: 38.76%); format: functional
[27] = system: A549; assay: Induction of apoptosis in human A549 cells assessed as hyper condensed nuclei at 5 to 20 uM after 24 hrs by Hoechst […] staining based fluorescence microscopic method; format: functional, cell-based
How it was run: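 After 24 h exposure at 5, 10 and 20 µM, A549 cells harvested and stained with Hoechst 33258. Nuclear morphology, including brightly stained hypercondensed nuclei, inspected against untreated control. Three experiments.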

[28] = system: A549; assay: Induction of mitochondrial membrane potential loss in human A549 cells at 5 to 20 uM after 24 hrs by JC-1 staining-based fluorescence microscopic analysis; format: functional, cell-based
How it was run: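 A549 cells treated at 5, 10 and 20 µM for 24 h, then loaded with JC-1 probe for 30 min. Red J-aggregate and green J-monomer fluorescence viewed by fluorescence microscopy. Three experiments.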

[29] = system: A549; assay: Induction of ROS generation in human A549 cells at 5 to 20 uM after 24 hrs by DCFH-DA staining-based fluorescence microscopic analysis; format: functional, cell-based
How it was run: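 Intracellular ROS in A549 cells after 24 h incubation, using DCF-DA probe. Green cytoplasmic fluorescence viewed by fluorescence microscopy against untreated control. Three experiments.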

SMILES: CCOP(=O)(OCC)C(Nc1ccc(CC(=O)NCCCCNC(=O)[C@@]2(C)CC[C@]3(C)CC[C@]4(C)C(=CC(=O)[C@@H]5[C@@]6(C)CC[C@H](OC(C)=O)C(C)(C)[C@@H]6CC[C@]54C)[C@@H]3C2)cc1)c1ccc(F)cc1 (some centres undefined)
- pIC50 [1]: < 4.30
- pIC50 [2]: 5.04
- pIC50 [3]: 5.08
- pIC50 [4]: 5.05
- inhibition [5]: Dose-dependent effect
- fold change (FC) [6]: 2.3
- inhibition [7]: Active
- Activity [8]: Active
- pIC50 [9]: 5.01
- pIC50 [10]: 5.05
- Ratio IC50 [11]: 0.92
- Activity [12]: Dose-dependent effect
- Activity [13]: 11.6%
- Activity [14]: 0.09%
- viability at 5 µM [15]: 86.4%
- Activity [16]: 22.6%
- Activity [17]: 0.386%
- viability at 10 µM [18]: 57.9%
- Activity [19]: 0.509%
- Activity [20]: 0%
- Activity [21]: 46.5%
- Activity [22]: 9.9%
- Activity [23]: 43.6%
- Activity [24]: 43.02%
- Activity [25]: 2.66%
- Activity [26]: 54.32%
- Activity [27]: Active
- Activity [28]: Active
- Activity [29]: Active
